From ChEMBL document CHEMBL5032505, “Design, Synthesis, and Activity Evaluation of Stereoconfigured Tartarate Derivatives as Potential Anti-inflammatory Agents In Vitro and In Vivo” (J Med Chem, 2021)
Active and inactive are the calls of the source. The calls are words filed in the database; no cut-off is given here.

Tests used:
Glycine max [1] = assay: Binding affinity to soybean 5-LOX assessed as change in entropy by isothermal titration calorimetry
In short: (§1)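 ITC at 25 °C in 0.1 M Tris buffer. Ligand at 100 μM in DMSO:Tris (1:9) titrated from a syringe stirred at 500 rpm into enzyme in the sample cell, 120 s spacing. 40 × 1 μL injections, except COX-1 at 20 × 2 μL. Buffer-only control titrations were subtracted.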

Mus musculus [2] = assay: Analgesic activity in Swiss albino mouse assessed as inhibition of acetic acid-induced writhing at 5 mg/kg, ip preincubated for 30 mins with substance P followed by compound addition for 30 mins prior to acetic acid challenge and measured after 30 mins; assay type: functional, organism-based; details: time 60.0 min
Mus musculus [3] = assay: Analgesic activity in Swiss albino mouse assessed as inhibition of acetic acid-induced writhing at 5 mg/kg, ip preincubated for 30 mins with L-NIL followed by compound addition for 30 mins prior to acetic acid challenge and measured after 30 mins; assay type: functional, organism-based; details: time 60.0 min
Mus musculus [4] = assay: Antiinflammatory activity in Swiss albino mouse model of carrageenan-induced paw edema assessed as reduction in paw thickness at 5 mg/kg, administered 30 mins prior to carrageenan challenge and measured upto 360 mins relative to control; assay type: functional; design: scale not given: the % may be the effect or the level left; details: time 390 min, 6.5 h
In short: (§2)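 100 μL freshly prepared 1% carrageenan injected into the subplantar hind paw, with indomethacin (10 mg/kg) or test compound given 30 min before. Dose–response arm used 0.5, 2.5, 5, 10, 20 mg/kg. Six animals per group. Paw thickness (mm) read at 15, 30, 60, 120, 180, 240, 300, 360 min. Result expressed as % decrease versus control.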

[5] = biological target: T1, Prostaglandin G/H synthase 2 (Homo sapiens) (UniProt P35354)
T1 sequence (whole entry): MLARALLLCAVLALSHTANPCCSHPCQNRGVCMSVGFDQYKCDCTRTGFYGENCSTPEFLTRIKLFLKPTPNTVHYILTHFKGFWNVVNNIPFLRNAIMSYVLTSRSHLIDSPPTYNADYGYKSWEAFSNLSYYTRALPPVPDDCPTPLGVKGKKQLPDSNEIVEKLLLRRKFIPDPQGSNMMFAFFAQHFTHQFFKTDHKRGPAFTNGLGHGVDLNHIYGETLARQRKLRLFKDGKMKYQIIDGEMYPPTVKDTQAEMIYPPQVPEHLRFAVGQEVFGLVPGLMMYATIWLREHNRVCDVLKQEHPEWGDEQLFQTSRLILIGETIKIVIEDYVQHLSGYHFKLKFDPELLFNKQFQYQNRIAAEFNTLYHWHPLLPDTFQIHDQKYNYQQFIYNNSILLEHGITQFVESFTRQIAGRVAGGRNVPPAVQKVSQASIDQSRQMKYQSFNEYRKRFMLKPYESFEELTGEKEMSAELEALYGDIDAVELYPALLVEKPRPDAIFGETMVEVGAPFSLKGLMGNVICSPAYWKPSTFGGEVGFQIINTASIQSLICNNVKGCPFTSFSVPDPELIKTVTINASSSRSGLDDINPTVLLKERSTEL

Glycine max [6] = test system: Glycine max
[7] = biological target: T2, Prostaglandin G/H synthase 1 (Ovis aries) (UniProt P05979)
T2 sequence (whole entry): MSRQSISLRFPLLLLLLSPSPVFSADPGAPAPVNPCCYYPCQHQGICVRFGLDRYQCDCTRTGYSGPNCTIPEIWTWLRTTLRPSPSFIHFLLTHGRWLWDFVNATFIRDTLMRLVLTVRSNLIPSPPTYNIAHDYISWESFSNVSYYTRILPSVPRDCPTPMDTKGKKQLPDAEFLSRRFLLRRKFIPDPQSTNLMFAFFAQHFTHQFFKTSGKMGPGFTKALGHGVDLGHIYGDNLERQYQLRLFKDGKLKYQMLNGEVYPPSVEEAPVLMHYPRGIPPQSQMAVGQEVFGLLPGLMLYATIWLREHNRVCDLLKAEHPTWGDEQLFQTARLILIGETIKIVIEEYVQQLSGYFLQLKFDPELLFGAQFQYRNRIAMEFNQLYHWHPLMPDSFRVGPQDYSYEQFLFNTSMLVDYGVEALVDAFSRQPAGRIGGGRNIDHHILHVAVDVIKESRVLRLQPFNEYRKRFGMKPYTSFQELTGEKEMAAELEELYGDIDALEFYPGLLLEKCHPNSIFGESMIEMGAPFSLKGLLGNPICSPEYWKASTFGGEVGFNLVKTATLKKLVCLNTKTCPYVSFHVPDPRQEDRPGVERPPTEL

[8] = biological target: Prostaglandin G/H synthase 1 (Homo sapiens) (UniProt P23219); assay: Inhibition of COX1 in human whole blood assessed as reduction in calcium ionophore-stimulated TXB2 production by ELISA; assay type: tissue-based
Chain of Prostaglandin G/H synthase 1 (Homo sapiens) (P23219 whole entry): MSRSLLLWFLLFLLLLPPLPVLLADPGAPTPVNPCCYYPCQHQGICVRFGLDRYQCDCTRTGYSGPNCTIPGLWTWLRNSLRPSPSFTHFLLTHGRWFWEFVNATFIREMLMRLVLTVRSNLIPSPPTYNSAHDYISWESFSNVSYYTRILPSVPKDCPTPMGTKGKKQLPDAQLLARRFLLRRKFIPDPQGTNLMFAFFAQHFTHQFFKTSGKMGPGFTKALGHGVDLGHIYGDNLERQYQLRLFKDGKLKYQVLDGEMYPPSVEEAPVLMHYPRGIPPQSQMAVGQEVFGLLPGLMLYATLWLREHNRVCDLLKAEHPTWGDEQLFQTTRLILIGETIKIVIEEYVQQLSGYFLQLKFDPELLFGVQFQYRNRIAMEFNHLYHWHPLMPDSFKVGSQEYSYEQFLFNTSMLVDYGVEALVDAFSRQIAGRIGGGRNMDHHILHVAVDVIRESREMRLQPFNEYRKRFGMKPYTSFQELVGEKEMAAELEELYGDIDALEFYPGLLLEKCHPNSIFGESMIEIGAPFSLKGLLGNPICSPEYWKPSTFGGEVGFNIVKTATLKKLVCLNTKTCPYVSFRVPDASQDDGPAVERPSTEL

[9] = biological target: T2, Prostaglandin G/H synthase 1 (Ovis aries); assay: Binding affinity to ovine COX-1 assessed as change in entropy by isothermal titration calorimetry; in short: as §1
[10] = biological target: T1, Prostaglandin G/H synthase 2 (Homo sapiens); remark: listed apart in the source
Mus musculus [11] = assay: Sedative activity in Swiss albino mouse at 300 mg/kg, po after 1 hr; assay type: ADME, organism-based; details: in vivo
In short: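 Acute oral toxicity in Swiss albino mice fasted 4 h, three per group, vehicle control group alongside. Single 300 mg/kg oral dose, continuous observation for 4 h, then periodic checks over 14 days.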

[12] = biological target: T2, Prostaglandin G/H synthase 1 (Ovis aries); remark: listed apart in the source
[13] = Tmax in Swiss albino mouse at 10 mg/kg, ip measured upto 24 hrs by LC-MS analysis; assay type: ADME, organism-based; details: in vivo
In short: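 Swiss albino mice (25−35 g), either sex, 10 groups of three. 10 mg/kg suspended in 0.1% CMC, given i.p. Ketamine anaesthesia (50 mg/kg i.p.). Jugular vein blood taken at 30, 45, 60 min and 2, 3, 4, 6, 8, 11, 24 h into heparinised tubes, triplicate samples per time point.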

Mus musculus [14] = assay: Antiinflammatory activity against Swiss albino mouse assessed as reduction in carragenan-induced paw edema at 5 mg/kg treated 30 mins prior to carrageenan challenge and measured upto 360 mins relative to control; assay type: functional; design: scale not given: the % may be the effect or the level left; details: time 390 min, 6.5 h; in short: as §2
[15] = biological target: T3, Prostaglandin G/H synthase 1 (Ovis aries, UniProt P05979); assay: Inhibition of ovine COX-1 using arachidonic acid as substrate preincubated for 10 mins followed by substrate addition and measured after 2 mins by EIA
T3 sequence (P05979 whole entry): T2 sequence (whole entry)
In short: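 COX-1 EIA run at 10⁻⁴–10⁻⁸ M in triplicate. Enzyme with heme in reaction buffer plus inhibitor, incubated 10 min at 37 °C. Boiled (3 min) enzyme served as background. Prostaglandin output quantified to give IC50.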

Mus musculus [16] = assay: Analgesic activity in Swiss albino mouse assessed as inhibition of acetic acid-induced writhing at 5 mg/kg, ip administered 30 mins prior to acetic acid challenge and measured after 30 mins relative to control; assay type: functional; design: scale not given: the % may be the effect or the level left; details: time 60 min, 1 h
In short: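 Mice pretreated i.p. with indomethacin (10 mg/kg) or test compound (5 mg/kg) 30 min before 0.6% v/v acetic acid injection. Control group also received acetic acid. Animals placed in a transparent box and abdominal writhings counted for 30 min. Six animals per group, one-way ANOVA with Tukey's test, mean ± SEM.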

**Q.** What does the source list for `O=C(O)Cn1nncc1CO[C@@H](C(=O)O)[C@@H](OCc1cnnn1CC(=O)O)C(=O)O`?
**A.** TdeltaS (Glycine max [1]): -2.99 kcal/mol; Activity (Mus musculus [2]): inactive; Activity (Mus musculus [3]): Active; Activity (Mus musculus [4]): 33%; deltaH [5]: -10.5 kcal/mol; deltaG (Glycine max [6]): -7 kcal/mol; deltaH [7]: -600 kcal/mol; Activity [8]: 1.6 ng/mL; TdeltaS [9]: -595 kcal/mol; deltaG [10]: -7.88 kcal/mol; Activity (Mus musculus [11]): Toxic; Ka [12]: 1.64 10^3/M; Tmax [13]: 1 h; Activity (Mus musculus [14]): 32.6%; IC50 [15]: 300 nM; Activity (Mus musculus [16]): 65%
